Screens: PubChem BioAssay, several laboratories
Only some compounds are listed: those with a hit (about 2% of all), similar ones and a draw of the others.
FLuc act counter: firefly luciferase counter-screen for stimulation assays; ATPlite luciferase biochemical, luminescence, 10 min; 0 = ATP-free wells, 1 = DMSO control; activation factor at 10 µM; 200,000 tested, under 10 active; AID 1027;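 active means luciferase activation factor, scaled between plate controls, of at least 2 with compound at 10 µM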
Target sequence (P08659 whole entry, looked up): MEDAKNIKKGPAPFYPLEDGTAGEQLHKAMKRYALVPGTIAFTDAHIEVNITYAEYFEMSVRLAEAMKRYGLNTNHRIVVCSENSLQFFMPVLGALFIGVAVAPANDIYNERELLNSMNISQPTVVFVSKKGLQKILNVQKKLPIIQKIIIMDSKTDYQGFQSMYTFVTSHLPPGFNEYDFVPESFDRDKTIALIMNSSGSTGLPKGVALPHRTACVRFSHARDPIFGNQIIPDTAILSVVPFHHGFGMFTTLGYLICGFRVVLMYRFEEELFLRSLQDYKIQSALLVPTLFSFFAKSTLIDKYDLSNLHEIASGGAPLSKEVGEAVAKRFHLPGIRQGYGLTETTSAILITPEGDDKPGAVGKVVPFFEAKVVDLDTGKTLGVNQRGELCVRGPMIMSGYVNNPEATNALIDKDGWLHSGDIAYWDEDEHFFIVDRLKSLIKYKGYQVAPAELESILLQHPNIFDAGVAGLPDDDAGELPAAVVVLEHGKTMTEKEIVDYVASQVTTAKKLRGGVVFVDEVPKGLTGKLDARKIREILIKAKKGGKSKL
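System: luciferase plus luciferin reagent, cell-free; medium: PBS as buffer for the ATP substrate; dosing: test compounds dosed from 2 mM stocks in 100% DMSO; timing: 10 min post-reagent at room temperature; measured by: luminescence measurement of luciferase light output; evaluation: luciferase activation, seen as luminescence increase over controls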
PPC-1+TRAIL kill: kills PPC-1 cancer cells in the presence of TRAIL | actives 0.41% (n = 220,000) | PPC-1 cells + TRAIL, ATPLite viability luminescence | AID 1443 | cell killing (% activity), % at 4 µM or 5 µM;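 active means cell killing above 50% in the first pass at 4 µM, then a duplicate retest at 5 µM averaging 50% or more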;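 further: plate controls were cells with TRAIL plus DMSO for no effect and medium-only wells lacking cells for full effect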
FLuc inh counter: counter-screen for luciferase assay inhibitors: firefly luciferase inhibition; inhibition, % at 10 µM; P08659; actives 1.5% (n = 200,000); AID 1006; ATPLite firefly luciferase biochemical luminescence, 10 min;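 active means inhibition above about 50% when tested at 10 µM, limit read from the data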
HSP90 refold inh: inhibitors of HSP90 luciferase refolding in rabbit reticulocyte lysate | luciferase refolding luminescence, 3 h | inhibition, % at 5.6 µM | actives 0.91% (n = 290,000) | AID 1789;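 active means inhibition above the screen-wide mean plus 3 SD, computed separately per campaign, cut at about 16% in these data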;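 further: 0% = DMSO wells and 100% = 60 µM geldanamycin wells; inhibitors lower the luminescence because luciferase stays unfolded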
TRAIL sens C8: sensitizes caspase-8 expressing cells to TRAIL. AID 624354. actives 1% (n = 360,000). inhibition (viability loss, TRAIL sensitization), % at 10 µM. NB7+C8 cells + TRAIL, ATPlite viability luminescence;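 active means compounds causing at least 50% loss of cell viability in the single-dose screen, relative to plate controls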
PPC1 cytotox: kills PPC-1 cells. shares compounds with PPC-1+TRAIL kill. AID 1447. actives 50% (n = 1,200). cytotoxicity, % at 5 µM. PPC-1 viability, ATPlite luminescence, overnight;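 active means reconfirmed compounds whose average cytotoxicity reaches 50% or more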;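 further: 0% = DMSO-treated cells and 100% = wells holding medium but no cells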
* marks the source's active call; other numbers are inactive results; nt = no result shown.

SMILES	FLuc act counter	PPC-1+TRAIL kill	FLuc inh counter	HSP90 refold inh	TRAIL sens C8	PPC1 cytotox
CC(C)(C)c1ccc(C(=O)Nc2ccc(Cl)cc2)cc1	0.7	22.2	26.4	-4.8	20.3	nt
CCCCCCSc1ccc([C@@H]2[C@H]3C(=O)N(CC)C(=O)[C@H]3[C@]3(C(=O)OC)CCCCN23)cc1OC	nt	nt	nt	nt	7.3	nt
CCCn1nc(NC(=O)c2ccco2)c2cc3ccc(C)cc3nc21	1	-0.7	-1.3	nt	-10.1	6.7
Cc1cc(Br)c(NC(=O)CN2C(=O)NC3(CCOc4ccccc43)C2=O)c(Br)c1 (stereo unspecified)	nt	nt	nt	nt	-19.4	nt
O=C(Nc1ccccn1)c1sc2cccc(F)c2c1Cl	0.2	81.4*	80.7*	-2.1	81.3*	82.6*
Cc1ccc(OCc2nnc(SCC(=O)NCc3ccccc3)n2C)cc1	1.1	11.1	-5.4	-0.9	0.9	10.8
NC(=O)c1cccnc1OCC(F)(F)F	nt	15.3	nt	-0.7	-3.3	nt
CCCNc1c(NS(=O)(=O)c2c(F)c(F)c(F)c(F)c2F)c(=O)oc2ccccc12	nt	nt	nt	-1.1	-20.4	nt
COc1cc(NCC(=O)Nc2cccc(S(=O)(=O)N3CCCCC3)c2)cc(OC)c1OC	nt	nt	nt	nt	8.3	nt
COc1cccc(Cn2c(C(C)n3c(-c4cnccn4)nc4ccccc43)nc3ccccc32)c1 (stereo unspecified)	nt	nt	nt	nt	19.1	nt
O=C(CNCc1ccccc1)Nc1ccc(Cl)cc1	nt	nt	nt	-0.4	-3.4	nt
COc1ccc(-c2cc(=O)c3cc(OC)ccc3[nH]2)cc1	0.1	65.4*	86.8*	4.4	72.6*	62.4*
O=C(NC1CC1)c1cccc(Nc2ccc(-c3ccc4c(c3)OCCO4)nn2)c1	0.2	68.6*	83.2*	-3.5	72.3*	66.0*
Cc1ccc(-c2nc3cc(N)ccc3o2)cc1	0.1	63.4*	88.8*	8.8	69.8*	60.8*
O=C(Nc1ccccc1)C1=C[C@H](C2CCCCC2)C[C@H](OCCCCO)O1	nt	nt	nt	nt	8.8	nt
O=C(N/N=C/c1cccc2cccnc12)c1ccccc1O	nt	33.2	nt	3.0	41.1	19.3
COc1cccc(-c2noc(CCC(=O)NC3CCCCC3)n2)c1	1	-1.4	-3.9	1.0	21.5	5.4
c1cncc(-c2nc3cc4ccccc4cc3[nH]2)c1	0.2	61.3*	81.7*	2.4	66.3*	65.6*
O=C(O)CCc1ccc(-c2ccc(Cl)cc2)o1	1	-12.9	0.8	8.7	1.2	nt
COc1ccc2c(c1OC)C(=O)N(c1nccs1)C2	0.8	5.0	20.6	-5.8	10.0	nt
COc1cc(/C=N/Nc2nncn2/N=C/c2ccc(O)c(OC)c2)ccc1O	0	82.8*	96.1*	12.0	74.8*	83.4*
Cc1cc(=O)[nH]c(SCC(=O)Nc2cc(S(=O)(=O)N3CCCC3)ccc2Cl)n1	nt	16.0	nt	2.5	-0.7	nt
CC(C)Oc1cccc(C(=O)NC2=NCCS2)c1	0.8	16.1	24.1	-3.2	-12.3	nt
O=C(O)CC1=C(O)C(=O)N(c2ccccc2)C1c1ccccc1 (stereo unspecified)	1	-27.8	-0.7	1.6	1.4	-5.8
O=C1C=C(Nc2ccccc2)C(=O)c2ccccc21	0.6	36.4	43.7	2.9	47.2	32.6
SMILES	FLuc act counter	PPC-1+TRAIL kill	FLuc inh counter	HSP90 refold inh	TRAIL sens C8	PPC1 cytotox
CCOc1ccc(C(=O)Nc2cccc(-c3ccc(N4CCOCC4)nn3)c2)cc1OCC	nt	nt	nt	nt	44.2	nt
COc1ccc(C(=O)C(C)OC(=O)CNC(=O)c2ccco2)cc1 (stereo unspecified)	nt	nt	nt	nt	14.8	nt
Cc1cc(C(=O)CN2C(=O)C3CC=CCC3C2=O)c(C)n1-c1ccccc1 (stereo unspecified)	0.3	48.5	74.0*	9.0	62.8*	53.0*
O=C(Oc1ccc2ccccc2c1)c1ccco1	0.9	12.5	9.5	-1.4	-1.5	nt
CCCc1cc(=O)[nH]c(SCC(=O)NC(=O)OCC)n1	1	-18.0	1.6	-1.3	5.1	nt
O=C(O)c1ccccc1CC(CCc1ccccc1)C(=O)O (stereo unspecified)	nt	nt	nt	nt	3.4	nt
COc1cccc(C(=O)/C=C/Nc2cccc(O)c2)c1	0	85.1*	95.8*	2.8	82.3*	86.1*
